Laboratory results taken from PubChem BioAssay.
Inconclusive results are not listed.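 The calls were made as follows, unless noted: active = RAM network inhibition above 8.4% in each of two replicates, 3 SD over the compound average; inconclusive = above 8.4% inhibition in only one replicate; inactive = 8.4% inhibition or less in each replicate.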

Tests used:
[1] = S. cerevisiae growth inhibition in permissive medium (OD615), pilot counter-assay for S. cerevisiae lifespan shortening project, permissive growth control (AID 705;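 active = growth inhibition above 25% in both replicates, a cutoff set 3 SD above the mean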); conditions: OD615, 24 h, at 10 µM, hits give high values
Procedure, shortened: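 System: Engineered DeaD yeast | Buffer or medium: SC raffinose/galactose permissive medium | Incubation: Cells pre-grown 4 h, then 24 h compound exposure, 30 °C humidified | Measured by: Absorbance (optical density) at 615 nm | Read-out: Reduction in yeast growth (OD615)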

[2] = S. cerevisiae growth inhibition in restrictive medium, OD615, pilot screen, restrictive growth control, yeast lifespan reduction project (AID 706;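 active = growth inhibition above a set limit, 3 SD over mean compound inhibition, in both replicates, cut at about 43% in these data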;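 also: modified DeaD lifespan yeast strain shifted to restrictive glucose medium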); conditions: OD615, 48 h, at 10 µM, hits give high values
Procedure, shortened: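 Material: modified S. cerevisiae; Medium: glucose-based CSMM-D restrictive medium; Compound dosing: one concentration, 10 µM final, 0.25% DMSO; Incubation: 48 h compound exposure at 30 °C; Measured by: OD615.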

[3] = doxorubicin toxicity protection in MRP-1 cells – H69AR cells, CellTiter-Glo, duplicate, MRP-1 activator project, pilot screen (AID 807;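 active = viability increase at or above a cutoff of the median across tested compounds plus 3 SD, cut at about 8.5% in these data, passing the limit was not always enough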;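 also: compound pretreatment 18-22 h then 72 h combined with doxorubicin; 0% = doxorubicin alone and 100% = vehicle without doxorubicin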); conditions: H69AR viability with doxorubicin, CellTiter-Glo luminescence; at 10 µM; hits give high values
[4] = viability of HCT116 without oncogenic beta-catenin – human colon tumor cells, pilot screen (AID 823;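 active = cell viability at or below a set limit in both duplicate runs, the limit being the all-compound median minus 4 SD, cut at about 23% in these data, passing the limit was not always enough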;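 also: 0% = wells killed by 20 µM Hyamine and 100% = untreated DMSO cell wells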); conditions: HCT116 beta-catenin knockout viability, CellTiter-Glo, 60 h; at 10 µM; hits give low values
[5] = viability of PTEN-null HCT116 cells – cell-based, HCT116 clonal line, CellTiter-Glo, pilot screen (AID 824;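 active = viability at or below 27.92% in each of two runs, the all-compound median minus 4 SD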;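 also: 0% = 20 µM Hyamine control and 100% = vehicle cell control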); conditions: HCT116 PTEN-deleted viability, 60 h, at 10 µM, hits give low values
[6] = RAM pathway blockade in budding yeast – dse1pr::URA3 reporter, 5-FOA selection, pilot screen (AID 869;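 active = inhibition over a set limit, the all-compound mean plus 3 SD, in both replicate runs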;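 also: 0% = DMSO wells with no growth and 100% = 10 µM 1-NA-PP1 with full growth; RAM network block rescues cells from 5-FOA so hits raise OD615 growth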); conditions: S. cerevisiae dse1pr::URA3 5-FOA growth, OD615, 2 d; at 10 µM; hits give high values; strain carries analog-sensitive mutant Cbk1 kinase
[7] = RAM signaling pathway blockade in yeast – S. cerevisiae, Pdr1DBD-CYC8 efflux-inhibited sensitized strain, primary screen (AID 1298);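 also: 0% = DMSO untreated cells without growth and 100% = 10 µM 1-NA-PP1 full growth; higher means more yeast growth rescued from 5-FOA killing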; conditions: S. cerevisiae cbk1-as DSE1-URA3 strain, 5-FOA growth OD615, 2 d; at 50 µM; hits give high values

COc1ccc(-n2nnc3c(=O)n(CC(=O)N4CCC(C)CC4)cnc32)cc1
inactive: growth inhibition [1] 8.16% | growth inhibition [2] 3.46% | viability increase [3] -0.52% | viability [4] 95.8% | viability [5] 92.3% | inhibition [6] 1.77% | RAM network inhibition [7] 2.64%

COc1ccc(C2N(c3cc(Cl)ccc3OC)C(=O)C3CCCN32)cc1 (centres undefined)
inactive: growth inhibition [1] 2.4% | growth inhibition [2] -1.37% | viability increase [3] -1.89% | viability [4] 106% | viability [5] 96.9% | inhibition [6] 1.01% | RAM network inhibition [7] -0.42%

CC1CN(Cc2nc3c(c(=O)n(C)c(=O)n3C)n2Cc2ccccc2)CC(C)O1 (centres undefined)
inactive: growth inhibition [1] -2.62% | growth inhibition [2] 3.58% | viability increase [3] -0.81% | viability [4] 106% | viability [5] 100% | inhibition [6] 0.15% | RAM network inhibition [7] 2.1%

COc1ccccc1S(=O)(=O)Cc1ccc(C(=O)N2CCCC2)o1
inactive: growth inhibition [1] -3.58% | growth inhibition [2] -4.36% | viability increase [3] -1.51% | viability [4] 108% | viability [5] 101% | inhibition [6] 0.935% | RAM network inhibition [7] 0.94%

CCCOc1ccc(N2C(=O)CC(N3CCC(O)(c4cccc(C(F)(F)F)c4)CC3)C2=O)cc1 (centres undefined)
inactive: growth inhibition [1] 1.01% | growth inhibition [2] -0.55% | viability increase [3] 2.49% | viability [4] 101% | viability [5] 103% | inhibition [6] 2.71% | RAM network inhibition [7] 5.62%

O=C(Cc1cccs1)N(Cc1ccco1)C1(C(=O)NC2CCCC2)CCCCC1
inactive: growth inhibition [1] -6.91% | growth inhibition [2] -9.26% | viability increase [3] -5.17% | viability [4] 66.5% | viability [5] 67.1% | inhibition [6] 0.86% | RAM network inhibition [7] 6.21%

Cc1noc(C)c1S(=O)(=O)NC1CCN(Cc2ccccc2)CC1
inactive: growth inhibition [1] -12.1% | growth inhibition [2] -2.23% | viability increase [3] -0.68% | viability [4] 95.8% | viability [5] 94.1% | inhibition [6] 3.14% | RAM network inhibition [7] 4.49%

CC(O)CSc1nc2c(c(=O)n(C)c(=O)n2C)n1CCCc1ccccc1 (centres undefined)
inactive: growth inhibition [1] -7.62% | growth inhibition [2] -5.55% | viability increase [3] 0.66% | viability [4] 101% | viability [5] 96% | inhibition [6] 1.14% | RAM network inhibition [7] 5.17%

Cc1ccc2nc(-c3ccccc3)cc(C(=O)O)c2c1
inactive: growth inhibition [1] -9.89% | growth inhibition [2] 8.96% | viability increase [3] -2.12% | viability [4] 95.3% | viability [5] 87.8% | inhibition [6] 1.46% | RAM network inhibition [7] 3.9%

COc1cc2c(cc1OC)CN(Cc1cccs1)CC2
inactive: growth inhibition [1] -20.3% | growth inhibition [2] -28.9% | viability increase [3] -1.14% | viability [4] 86.4% | viability [5] 90% | inhibition [6] 2.71% | RAM network inhibition [7] 2.76%

CCOc1ccc(N=C2NC(=O)C(CC(=O)O)S2)cc1 (centres undefined)
inactive: growth inhibition [1] -5.86% | growth inhibition [2] 3% | viability increase [3] -0.06% | viability [4] 104% | viability [5] 101% | inhibition [6] 2.49% | RAM network inhibition [7] 2.45%

CCC(C)(C(=O)NC1CCCCC1)N(Cc1ccco1)C(=O)CC1NC(=O)NC1=O (centres undefined)
inactive: growth inhibition [1] -7.46% | growth inhibition [2] -7.12% | viability increase [3] -3.95% | viability [4] 97% | viability [5] 94.9% | inhibition [6] 1.58% | RAM network inhibition [7] 1.8%

CCCCC(=O)Nc1ccc(Br)cc1C(=O)O
inactive: growth inhibition [1] 5.08% | growth inhibition [2] -10.9% | viability increase [3] 0.11% | viability [4] 89.9% | viability [5] 97.8% | inhibition [6] 1.95% | RAM network inhibition [7] -1.59%

CC(OC(=O)c1cc[n+]([O-])cc1)C(=O)Nc1ccc(Cl)cn1 (centres undefined)
inactive: growth inhibition [1] 0.77% | growth inhibition [2] 0.53% | viability increase [3] -1.44% | viability [4] 102% | viability [5] 98.3% | inhibition [6] 1.23% | RAM network inhibition [7] 1.61%

Nc1cc(N)nc(SCCOc2ccccc2)n1
inactive: growth inhibition [1] -4.79% | growth inhibition [2] -0.825% | viability increase [3] 0.93% | viability [4] 106% | viability [5] 106% | inhibition [6] 2.26% | RAM network inhibition [7] 2.17%

CCOc1ccccc1NC(=O)CSc1nnc(-c2ccccn2)n1Cc1ccco1
inactive: growth inhibition [1] -4.62% | growth inhibition [2] 11.5% | viability increase [3] -1.92% | viability [4] 96.9% | viability [5] 98.5% | inhibition [6] 0.955% | RAM network inhibition [7] 3.98%

CC(C)N(C(=O)CSc1nc2c([nH]1)c(=O)n(C)c(=O)n2C)c1ccccc1
inactive: growth inhibition [1] -4.33% | growth inhibition [2] -12.7% | viability increase [3] 1.94% | viability [4] 106% | viability [5] 102% | inhibition [6] 1.22% | RAM network inhibition [7] 6.3%

COc1ccccc1C1NC(=O)NC(C)=C1C(=O)Nc1cccc(C)c1C (centres undefined)
inactive: growth inhibition [1] -5.33% | growth inhibition [2] -10.3% | viability increase [3] -1.32% | viability [4] 105% | viability [5] 102% | inhibition [6] 0.77% | RAM network inhibition [7] -1.38%

CCSC1=C(C#N)C(c2ccc(F)cc2)CC(=O)N1 (centres undefined)
inactive: growth inhibition [1] 5.18% | growth inhibition [2] -4.98% | viability increase [3] 1% | viability [4] 93.4% | viability [5] 101% | inhibition [6] 0.48% | RAM network inhibition [7] 2.29%

COc1ccccc1NC(=O)CSc1ncn[nH]1
inactive: growth inhibition [1] -3.71% | growth inhibition [2] -11% | viability increase [3] 1.06% | viability [4] 98.2% | viability [5] 101% | inhibition [6] -0.045% | RAM network inhibition [7] 2.9%

Cc1cc2nc(SCCN3CCCC3)[nH]c2cc1C
inactive: growth inhibition [1] 7.63% | growth inhibition [2] -8.07% | viability increase [3] -4.4% | viability [4] 83.1% | viability [5] 89.1% | inhibition [6] 3.22% | RAM network inhibition [7] -0.81%

CCOC(=O)c1cnc2c(Cl)cc(Cl)cc2c1NCCOCCO
inactive: growth inhibition [1] 1.23% | growth inhibition [2] -11.6% | viability increase [3] -5.62% | viability [4] 81.8% | viability [5] 74.4% | inhibition [6] -0.09% | RAM network inhibition [7] 2.56%
